PMC4935665 (Journal of bone and mineral research : the official journal …, 2016)

What was measured:
[1] = tested on: rats; conditions: daily injection 20 nmol/kg sc; cited from earlier work
[2] = tested on: TPTX rats; test: Single IV injection in TPTX rats, serum Ca and Pi; type: in vivo, rat; conditions: for time for sPi to return to vehicle-control levels: single IV 24.3 nmol/kg; for sCa response versus sham-control level: single IV 24.3 nmol/kg (highest dose); for duration of modest, transient sCa increase and sPi decrease: single IV, dose 80-fold higher than that used for LA-PTH
[3] = in vivo; conditions: rat, iv, 24.3 nmol/kg
[4] = tested on: cynomolgus monkeys; test: Single SC injection in cynomolgus monkeys, serum Ca; type: in vivo, cynomolgus monkey; conditions: SC 10 nmol/kg
How it was run: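 Normal cynomolgus monkeys receive SC injections in two experiments, with serum Ca followed after injection. In experiment 1, animals get vehicle or test peptide at 0.25, 0.5 or 1.0 nmol/kg, three animals per dose.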

[5] = rat, in vivo, iv
[6] = human, in vivo; cited from earlier work
[7] = tested on: HP patients; conditions: cited from earlier work
[8] = tested on: TPTX rats; type: in vivo, rat; conditions: once daily SC 9 nmol/kg
[9] = HP patients, single SC injection

Question: Which “serum calcium or phosphorus” value [1] does the source give for `CC[C@H](C)[C@H](NC(=O)[C@H](CCC(=O)O)NC(=O)[C@H](CO)NC(=O)[C@@H](NC(=O)[C@@H](N)CO)C(C)C)C(=O)N[C@@H](CCC(N)=O)C(=O)N[C@@H](CC(C)C)C(=O)N[C@@H](CCSC)C(=O)N[C@@H](Cc1c[nH]cn1)C(=O)N[C@@H](CC(N)=O)C(=O)N[C@@H](CC(C)C)C(=O)NCC(=O)N[C@@H](CCCCN)C(=O)N[C@@H](Cc1c[nH]cn1)C(=O)N[C@@H](CC(C)C)C(=O)N[C@@H](CC(N)=O)C(=O)N[C@@H](CO)C(=O)N[C@@H](CCSC)C(=O)N[C@@H](CCC(=O)O)C(=O)N[C@@H](CCCNC(=N)N)C(=O)N[C@H](C(=O)N[C@@H](CCC(=O)O)C(=O)N[C@@H](Cc1c[nH]c2ccccc12)C(=O)N[C@@H](CC(C)C)C(=O)N[C@@H](CCCNC(=N)N)C(=O)N[C@@H](CCCCN)C(=O)N[C@@H](CCCCN)C(=O)N[C@@H](CC(C)C)C(=O)N[C@@H](CCC(N)=O)C(=O)N[C@@H](CC(=O)O)C(=O)N[C@H](C(=O)N[C@@H](Cc1c[nH]cn1)C(=O)N[C@@H](CC(N)=O)C(=O)N[C@@H](Cc1ccccc1)C(=O)O)C(C)C)C(C)C` [PTH(1–34)] here?
Answer: little or no change

Question: What about the “time for sPi to return to vehicle-control levels” value [2] of the same compound?
Answer: ≤ 10 h

Question: What about the “sCa response versus sham-control level” value [2] of the same compound?
Answer: failed to attain the sCa levels seen in the sham-control animals

Question: And the “duration of modest, transient sCa increase and sPi decrease” value [2]?
Answer: < 6 h

Question: What about the half-life [3] of the same compound?
Answer: 7.8 min

Question: And the “efficacy for elevating sCa compared with PTH(1–84)” value ([4]; n = 3)?
Answer: even less effective

Question: Which results are given for “PTH(1–84): human parathyroid hormone, produced recombinantly”?
Answer: serum half-life t1/2 [5]: 5.4 min; true serum half-life in the blood [6]: five minutes or less; time for mean serum Ca to return to pre-dose, hypocalcemic levels [7, 9]: ≤ 24 h; time of peak sCa levels post-administration [7, 9]: ~7 h; serum half-life times ([7]; human, in vivo, sc): two to three hours; subjects with hypercalcemia at peak times ([7]; human, in vivo, sc): 71%; time for sPi to return to vehicle-control levels [2]: ≤ 10 h; sCa response versus sham-control level [2]: failed to attain the sCa levels seen in the sham-control animals; duration of modest, transient sCa increase and sPi decrease [2]: < 6 h; lumbar and femur BMD [8]: significantly increased; sCa versus vehicle-injected TPTX rats [8]: no persistent increase; sPi versus vehicle-injected TPTX rats [8]: only marginal reductions; trabecular number at the distal femur [8]: significantly increased; time for sCa to return to vehicle-control levels [4]: ≤ 24 h; peak sCa level ([4]; n = 2): ~ 11.4 mg/dL
